Results from ChEMBL document CHEMBL1629690, “Development of hexadecyloxypropyl tenofovir (CMX157) for treatment of infection caused by wild-type and nucleoside/nucleotide-resistant HIV” (Antimicrob Agents Chemother, 2010).

Tests used:
[1] = tested on: Human immunodeficiency virus 1; assay: Antiviral activity against HIV1 isolate 058 harboring reverse transcriptase M41L/D67N/K70R/L210W/T215F/K219Q mutant gene by phenosense assay relative to wild type; format: functional
Outline: (§1)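 Recombinant-virus PhenoSense HIV assay run on a panel of 30 NRTI-resistant HIV-1 mutants and two wild-type viruses. Each virus is tested across increasing drug concentrations to give an inhibition curve and EC50. Fold change is the test recombinant EC50 divided by the EC50 of the drug-sensitive wild-type reference virus.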

[2] = tested on: Human immunodeficiency virus 1; assay: Antiviral activity against HIV1 isolate 211 harboring reverse transcriptase D67N/K70R/T215F/K219E/M184V mutant gene by phenosense assay relative to wild type; format: functional
Outline: (§2)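 PhenoSense HIV recombinant virus assay: patient-derived HIV-1 with major NRTI resistance mutations tested against increasing drug concentrations to give inhibition curves. EC50 is the concentration giving 50% inhibition. Fold change is the test recombinant EC50 divided by the EC50 of a drug-sensitive wild-type reference virus. Panel of 30 NRTI-resistant isolates plus two wild-type viruses.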

[3] = tested on: Human immunodeficiency virus 1; assay: Antiviral activity against HIV1 isolate 157 harboring reverse transcriptase L74V/M184V mutant gene by phenosense assay relative to wild type; format: functional; outline: as §1
[4] = tested on: Human immunodeficiency virus 1; assay: Antiviral activity against HIV1 isolate 061 harboring reverse transcriptase M41L/D67N/K70R/M184V/L210W/T215Y/K219E mutant gene by phenosense assay; format: functional, organism-based; settings: Human immunodeficiency virus 1, isolate 061; outline: as §1
[5] = tested on: Human immunodeficiency virus 1; assay: Antiviral activity against HIV1 isolate 188 harboring reverse transcriptase T215Y/M184V mutant gene by phenosense assay relative to wild type; format: functional; outline: as §1
[6] = tested on: Human immunodeficiency virus 1; assay: Antiviral activity against HIV1 isolate 174 harboring reverse transcriptase M184V mutant gene obtained as site-directed mutant of NL4-3 by phenosense assay; format: functional, organism-based; settings: Human immunodeficiency virus 1, isolate 174; outline: as §1
[7] = tested on: Human immunodeficiency virus 1; assay: Antiviral activity against HIV1 isolate 160 harboring reverse transcriptase S68G/V75(I/T)/F77L/Y115F/F116Y /Q151M mutant gene by phenosense assay relative to wild type; format: functional; outline: as §1
[8] = tested on: Human immunodeficiency virus 1; assay: Antiviral activity against HIV1 isolate 060 harboring reverse transcriptase M41L/D67N/K70R/L210W/T215Y/K219E mutant gene by phenosense assay; format: functional, organism-based; settings: Human immunodeficiency virus 1, isolate 060; outline: as §1
[9] = tested on: Human immunodeficiency virus 1; assay: Antiviral activity against HIV1 isolate 215 harboring reverse transcriptase D67N/K70E mutant gene by phenosense assay relative to wild type; format: functional; outline: as §2
[10] = tested on: Human immunodeficiency virus 1; assay: Antiviral activity against HIV1 isolate 066 harboring reverse transcriptase 184V mutant gene by phenosense assay relative to wild type; format: functional; outline: as §1
[11] = tested on: Human immunodeficiency virus 1; assay: Antiviral activity against HIV1 isolate 185 harboring reverse transcriptase T215Y mutant gene by phenosense assay relative to wild type; format: functional; outline: as §1
[12] = tested on: Human immunodeficiency virus 1; assay: Antiviral activity against HIV1 isolate 069 harboring reverse transcriptase D67E/T69SSG/V75M/M184V/L210W/T215Y mutant gene by phenosense assay; format: functional, organism-based; settings: Human immunodeficiency virus 1, isolate 069; outline: as §1
[13] = tested on: Human immunodeficiency virus 1; assay: Antiviral activity against HIV1 isolate 192 harboring reverse transcriptase M41L/T215Y mutant gene by phenosense assay; format: functional, organism-based; settings: Human immunodeficiency virus 1, isolate 192; outline: as §1
[14] = tested on: Human immunodeficiency virus 1; assay: Antiviral activity against HIV1 isolate 217 harboring reverse transcriptase D67N/K70E/M184V mutant gene by phenosense assay relative to wild type; format: functional; outline: as §2
[15] = tested on: Human immunodeficiency virus 1; assay: Antiviral activity against HIV1 isolate 201 harboring reverse transcriptase M41L/L210W/T215Y mutant gene by phenosense assay relative to wild type; format: functional; outline: as §2
[16] = tested on: Human immunodeficiency virus 1; assay: Antiviral activity against HIV1 isolate 215 harboring reverse transcriptase D67N/K70E mutant gene by phenosense assay; format: functional, organism-based; settings: Human immunodeficiency virus 1, isolate 215; outline: as §2
[17] = tested on: Human immunodeficiency virus 1; assay: Antiviral activity against HIV1 isolate 206 harboring reverse transcriptase D67N/K70R mutant gene by phenosense assay; format: functional, organism-based; settings: Human immunodeficiency virus 1, isolate 206; outline: as §2
[18] = tested on: Human immunodeficiency virus 1; assay: Antiviral activity against HIV1 isolate 162 harboring reverse transcriptase A62V/V75I/F77L/Y115F/F116Y/Q151M/M184V mutant gene by phenosense assay relative to wild type; format: functional; outline: as §1
[19] = tested on: Human immunodeficiency virus 1; assay: Antiviral activity against HIV1 isolate 220 harboring reverse transcriptase K70E/M184V mutant gene by phenosense assay relative to wild type; format: functional; outline: as §2
[20] = tested on: Human immunodeficiency virus 1; assay: Antiviral activity against HIV1 isolate 070 harboring reverse transcriptase 65R/S68G mutant gene by phenosense assay relative to wild type; format: functional; outline: as §1
[21] = tested on: Human immunodeficiency virus 1; assay: Antiviral activity against HIV1 isolate 070 harboring reverse transcriptase 65R/S68G mutant gene by phenosense assay; format: functional, organism-based; settings: Human immunodeficiency virus 1, isolate 070; outline: as §1
[22] = tested on: Human immunodeficiency virus 1; assay: Antiviral activity against HIV1 isolate 200 harboring reverse transcriptase M41L/L210W/T215Y mutant gene by phenosense assay; format: functional, organism-based; settings: Human immunodeficiency virus 1, isolate 200; outline: as §1
[23] = tested on: Human immunodeficiency virus 1; assay: Antiviral activity against HIV1 isolate 063 harboring reverse transcriptase M41L/D67N/K70R/M184V/L210W/T215Y/K219E mutant gene by phenosense assay relative to wild type; format: functional; outline: as §1
[24] = tested on: Human immunodeficiency virus 1; assay: Antiviral activity against HIV1 isolate 066 harboring reverse transcriptase 184V mutant gene by phenosense assay; format: functional, organism-based; settings: Human immunodeficiency virus 1, isolate 066; outline: as §1
[25] = tested on: Human immunodeficiency virus 1; assay: Antiviral activity against HIV1 isolate 220 harboring reverse transcriptase K70E/M184V mutant gene by phenosense assay; format: functional, organism-based; settings: Human immunodeficiency virus 1, isolate 220; outline: as §2
[26] = tested on: Human immunodeficiency virus 1; assay: Antiviral activity against HIV1 isolate 180 harboring reverse transcriptase K65R mutant gene obtained as site-directed mutant of NL4-3 by phenosense assay relative to wild type; format: functional; outline: as §1
[27] = tested on: Human immunodeficiency virus 1; assay: Antiviral activity against HIV1 isolate 206 harboring reverse transcriptase D67N/K70R mutant gene by phenosense assay relative to wild type; format: functional; outline: as §2
[28] = tested on: Human immunodeficiency virus 1; assay: Antiviral activity against HIV1 isolate 174 harboring reverse transcriptase M184V mutant gene obtained as site-directed mutant of NL4-3 by phenosense assay relative to wild type; format: functional; outline: as §1
[29] = tested on: Human immunodeficiency virus 1; assay: Antiviral activity against HIV1 isolate 203 harboring reverse transcriptase M41L/L210W/T215Y/M184V mutant gene by phenosense assay; format: functional, organism-based; settings: Human immunodeficiency virus 1, isolate 203; outline: as §2
[30] = tested on: Human immunodeficiency virus 1; assay: Antiviral activity against HIV1 isolate 058 harboring reverse transcriptase M41L/D67N/K70R/L210W/T215F/K219Q mutant gene by phenosense assay; format: functional, organism-based; settings: Human immunodeficiency virus 1, isolate 058; outline: as §1
[31] = tested on: Human immunodeficiency virus 1; assay: Antiviral activity against HIV1 isolate 194 harboring reverse transcriptase M41L/T215Y/M184V mutant gene by phenosense assay; format: functional, organism-based; settings: Human immunodeficiency virus 1, isolate 194; outline: as §1
[32] = tested on: Human immunodeficiency virus 1; assay: Antiviral activity against HIV1 isolate 060 harboring reverse transcriptase M41L/D67N/K70R/L210W/T215Y/K219E mutant gene by phenosense assay relative to wild type; format: functional; outline: as §1
[33] = tested on: Human immunodeficiency virus 1; assay: Antiviral activity against HIV1 isolate 203 harboring reverse transcriptase M41L/L210W/T215Y/M184V mutant gene by phenosense assay relative to wild type; format: functional; outline: as §2
[34] = tested on: Human immunodeficiency virus 1; assay: Antiviral activity against HIV1 isolate 069 harboring reverse transcriptase D67E/T69SSG/V75M/M184V/L210W/T215Y mutant gene by phenosense assay relative to wild type; format: functional; outline: as §1
[35] = tested on: Human immunodeficiency virus 1; assay: Antiviral activity against HIV1 isolate 204 harboring reverse transcriptase M41L/L210W/T215Y/M184V mutant gene by phenosense assay; format: functional, organism-based; settings: Human immunodeficiency virus 1, isolate 204; outline: as §2
[36] = tested on: Human immunodeficiency virus 1; assay: Antiviral activity against HIV1 isolate 067 harboring reverse transcriptase A62V/D67G/T69SVG/V75I/T215I mutant gene by phenosense assay; format: functional, organism-based; settings: Human immunodeficiency virus 1, isolate 067; outline: as §1

SMILES	fold change (FC) [1]	fold change (FC) [2]	fold change (FC) [3]	EC50 [4]	fold change (FC) [5]	EC50 [6]	fold change (FC) [7]	EC50 [8]	fold change (FC) [9]	fold change (FC) [10]	fold change (FC) [11]	EC50 [12]	EC50 [13]	fold change (FC) [14]	fold change (FC) [15]	EC50 [16]	EC50 [17]	fold change (FC) [18]	fold change (FC) [19]	fold change (FC) [20]	other results
CCCCCCCCCCCCCCCCOCCCOP(=O)(O)CO[C@H](C)Cn1cnc2c(N)ncnc21 [TENOFOVIR EXALIDEX]	4.6	1	0.36	6.1 nM	0.9	1.2 nM	2	9.6 nM	1.2	0.73	2.7	11 nM	3.9 nM	0.78	3.5	2.1 nM	5.6 nM	1.6	0.71	1.9	EC50 [21]: 3.6 nM; EC50 [22]: 6 nM; fold change (FC) [23]: 2.8; EC50 [24]: 1.4 nM; EC50 [25]: 1.3 nM; fold change (FC) [26]: 2.6; fold change (FC) [27]: 3; fold change (FC) [28]: 0.62; EC50 [29]: 1.9 nM; EC50 [30]: 8.5 nM; EC50 [31]: 2.9 nM; fold change (FC) [32]: 3.3; fold change (FC) [33]: 1; fold change (FC) [34]: 6.1; EC50 [35]: 2.5 nM; EC50 [36]: 57 nM
Nc1nc(NC2CC2)c2ncn([C@H]3C=C[C@@H](CO)C3)c2n1 [ABACAVIR]	4.4	4.4	5.2	22000 nM	4.3	4700 nM	19	11000 nM	1.4	2.7	2.1	47000 nM	3400 nM	2.9	2.4	2400 nM	2500 nM	>29	5.9	3.2	EC50 [21]: 5700 nM; EC50 [22]: 5000 nM; fold change (FC) [23]: 7.9; EC50 [24]: 4800 nM; EC50 [25]: 10000 nM; fold change (FC) [26]: 2.6; fold change (FC) [27]: 1.4; fold change (FC) [28]: 2.6; EC50 [29]: 8200 nM; EC50 [30]: 7900 nM; EC50 [31]: 9600 nM; fold change (FC) [32]: 4.7; fold change (FC) [33]: 4.6; fold change (FC) [34]: 26; EC50 [35]: 8900 nM; EC50 [36]: 33000 nM
